Molecules are shown by their SMILES.

For the assay, the system named is Influenza A virus. In words: Antiviral activity against adamantane-, oseltamivir-, zanamivir-susceptible Influenza A virus (A/Georgia/17/2006(H1N1)) infected in MDCK cells assessed as inhibition of viral replication after 3 days by microscopic analysis using crystal violet stain. The following applies: 72 h. Type of assay: functional, organism-based. In short, it runs like this: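 Confluent MDCK-ATCC monolayers infected with virus diluted to give 15–45 plaques/well. Adsorption 1 h at 37°C without drug, then washed. Overlaid with 0.8% agarose in MEM containing drug plus TPCK-trypsin: 3 μg/ml for seasonal viruses, 2 μg/ml for 2009 A(H1N1). Incubated 3 days at 37°C, 5% CO2. Ethanol-fixed, crystal violet-stained, plaques counted. EC50 by curve fit; duplicates on three occasions, mean ± SD.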

For `NC(=O)c1ncn([C@@H]2O[C@H](CO)[C@@H](O)[C@H]2O)n1` [RIBAVIRIN], the EC50 (as a rule, the concentration at which the effect is half-maximal) was determined as 4.92 µM.

(Values after ChEMBL document CHEMBL1671691 (Antimicrob Agents Chemother, 2010).)
